Measurements: ChEMBL document CHEMBL1125291, “New 8-(trifluoromethyl)-substituted quinolones. The benefits of the 8-fluoro group with reduced phototoxic risk” (1992)
≈ marks a conversion by molar mass, not a printed value. Where “and” joins values, the source holds several entries; their conditions need not be identical. Identical values can stand only once.

Columns and labels:
Pseudomonas aeruginosa [1] = assay: Minimum inhibitory concentration (MIC) against gram negative bacteria Pseudomonas aeruginosa UI-18.; type: functional
How it was run: (§1)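 MICs were determined by standard broth microtitration against 11 Gram-positive and Gram-negative organisms, in µg/mL. Values come from duplicate or triplicate experiments and are accurate to ±50%.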

Streptococcus pneumoniae [2] = assay: In vivo efficacy (orally) against Streptococcus pneumoniae SV-1 in mouse protection test; type: functional; conditions: for ED50: Streptococcus pneumoniae, po, read-out: PD50
How it was run: (§2)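 Acute lethal systemic infections in female Charles River CD-1 mice. A single dose was given at challenge, orally by gavage or by subcutaneous injection. PD50 (median protective dose, mg/kg) was determined.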

Streptococcus pneumoniae [3] = assay: Minimum inhibitory concentration (MIC) against gram positive bacteria Streptococcus pneumoniae SV-1.; type: functional; how it was run: as §1
Escherichia coli [4] = assay: Minimum inhibitory concentration (MIC) against gram negative bacteria Escherichia coli Vogel.; type: functional; how it was run: as §1
Mus musculus [5] = organism: Mus musculus; assay: Dose required to induce phototoxic reaction in 50% of mice by […] reactions at different dosage forms; type: functional
How it was run: (§3)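 Depilated female CD-1 mice got a single oral (gavage) or subcutaneous dose, then UVA (320–400 nm) exposure for 3 h starting 1 h post-dose. This was repeated for up to 4 consecutive days. Initial doses were 30, 100 and 300 mg/kg. PTD50 was derived by probit. First day of positive reaction and no-effect dose were taken from the raw data.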

Streptococcus pyogenes [6] = assay: Minimum inhibitory concentration (MIC) against gram positive bacteria Streptococcus pyogenes C-203.; type: functional; how it was run: as §1
Streptococcus pyogenes [7] = assay: In vivo efficacy (s.c.) against Streptococcus pyogenes C-203 in mouse protection test; type: functional; conditions: for ED50: Streptococcus pyogenes, sc, read-out: PD50; how it was run: as §2
Escherichia coli [8] = assay: In vivo efficacy in mouse protection test in Escherichia coli Vogel dose administered orally by gavage.; type: functional; conditions: for ED50: Escherichia coli, po, read-out: PD50; how it was run: as §2
Pseudomonas aeruginosa [9] = assay: In vivo efficacy (s.c.) against Pseudomonas aeruginosa in mouse protection test; type: functional; conditions: for ED50: Pseudomonas aeruginosa, sc, read-out: PD50; how it was run: as §2
Staphylococcus aureus [10] = assay: Minimum inhibitory concentration (MIC) against gram positive bacteria Staphylococcus aureus H-228.; type: functional; how it was run: as §1
Mus musculus [11] = organism: Mus musculus; assay: Number of mice which show positive phototoxic reaction in 5 mice; type: functional
Pseudomonas aeruginosa [12] = assay: In vivo efficacy (orally) against Pseudomonas aeruginosa in mouse protection test; type: functional; conditions: for ED50: Pseudomonas aeruginosa, po, read-out: PD50; how it was run: as §2
Enterococcus faecalis = assay: Minimum inhibitory concentration (MIC) against gram positive bacteria Streptococcus faecalis MGH-2.; type: functional; how it was run: as §1
Escherichia coli [13] = assay: In vivo efficacy in mouse protection test in Escherichia coli Vogel administered by subcutaneous injection.; type: functional; conditions: for ED50: Escherichia coli, sc, read-out: PD50; how it was run: as §2
Enterobacter cloacae = assay: Minimum inhibitory concentration (MIC) against gram negative bacteria Enterobacter cloacae MA-2646.; type: functional
[14] = Minimum inhibitory concentration (MIC) against gram negative bacteria Prot. rettgeri M-1771.; type: functional, Providencia rettgeri; how it was run: as §1
[15] = Days of the first positive reaction in […] mice; type: functional, Mus musculus; how it was run: as §3
Streptococcus pneumoniae [16] = assay: In vivo efficacy (s.c.) against Streptococcus pneumoniae SV-1 in mouse protection test; type: functional; conditions: for ED50: Streptococcus pneumoniae, sc, read-out: PD50; how it was run: as §2
Klebsiella pneumoniae = assay: Minimum inhibitory concentration (MIC) against gram negative bacteria Klebsiella pneumoniae MGH-2.; type: functional; how it was run: as §1
Mus musculus [17] = organism: Mus musculus; assay: Dose which has no effect to induce phototoxic reaction in 50% of mice by probit method.; type: functional
Escherichia coli [18] = assay: Minimum inhibitory concentration (MIC) against gram negative bacteria Escherichia coli H-560.; type: functional; how it was run: as §1
Streptococcus pyogenes [19] = assay: In vivo efficacy (orally) against Streptococcus pyogenes C-203 in mouse protection test; type: functional; conditions: for ED50: Streptococcus pyogenes, po, read-out: PD50; how it was run: as §2
Mus musculus [20] = assay: Maximum tolerance dose was measured for phototoxic skin reaction by po administration; type: functional
Staphylococcus aureus [21] = assay: Minimum inhibitory concentration (MIC) against gram positive bacteria Staphylococcus aureus UC-76.; type: functional; how it was run: as §1
Mus musculus [22] = organism: Mus musculus; assay: Dose required to induce phototoxic reaction in 50% of mice by probit method at different dosage forms.; type: functional
Mus musculus [23] = assay: (§4) Maximum tolerance dose was measured for phototoxic skin reaction by sc administration; type: functional; how it was run: as §3
Mus musculus [24] = assay: as §4; type: functional; how it was run: as §3; remark: listed apart in the source
[25] = Number of mice which show positive phototoxic reaction in 5 mice at peroral dose; type: functional, Mus musculus; how it was run: as §3
[26] = Number of mice which show positive phototoxic reaction in 5 mice at subcutaneous dose; type: functional, Mus musculus; how it was run: as §3
Mus musculus [27] = assay: Days of the first positive reaction in […] mice after sc administration; type: functional
How it was run: (§5)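 Phototoxic skin reaction test in depilated female CD-1 mice. A single oral dose (gavage) or subcutaneous dose was given, followed 1 h later by 3 h of UVA exposure (320–400 nm). The regimen was repeated for up to 4 consecutive days, with initial doses of 30, 100 and 300 mg/kg. PTD50 was derived by the probit method. The first day of positive reaction and the no-effect dose were taken from the raw data.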

Mus musculus [28] = assay: Compound's dose which has no effect to induce phototoxic reaction in 50% of mice by […] reactions after sc administration; type: functional; how it was run: as §5
Mus musculus [29] = assay: Dose required to induce phototoxic reaction in 50% of mice by […] reactions at different dosage forms after sc administration; type: functional; how it was run: as §5
[30] = Pseudomonas aeruginosa, read-out: MIC
[31] = Streptococcus pneumoniae, read-out: MIC
[32] = Escherichia coli, read-out: MIC
[33] = Streptococcus pyogenes, read-out: MIC
[34] = Staphylococcus aureus, read-out: MIC
[35] = Enterococcus faecalis, read-out: MIC
[36] = Providencia rettgeri, read-out: MIC
[37] = Klebsiella pneumoniae, read-out: MIC

O=C(O)c1cn(C2CC2)c2c(F)c(N3CCNCC3)c(F)cc2c1=O gave an MIC (Pseudomonas aeruginosa [1]; [30]) of 0.2 mg/L (≈ 0.573 µM), an ED50 (Streptococcus pneumoniae [2]) of 59 mg/kg and an MIC (Streptococcus pneumoniae [3]; [31]) of 0.8 mg/L (≈ 2.29 µM). For the same molecule, the MIC (Escherichia coli [4]; [32]) was 0.05 mg/L (≈ 0.143 µM), the PTD50 (Mus musculus [5]) was 171 mg/kg and the MIC (Streptococcus pyogenes [6]; [33]) was 0.8 mg/L (≈ 2.29 µM). It also gave an ED50 (Streptococcus pyogenes [7]) of 8.9 mg/kg, an ED50 (Escherichia coli [8]) of 0.45 mg/kg and an ED50 (Pseudomonas aeruginosa [9]) of 2.5 mg/kg. The MIC (Staphylococcus aureus [10]; [34]) was 0.4 mg/L (≈ 1.15 µM), the “No. of pos rxns” value (Mus musculus [11]) was 0 and the ED50 (Pseudomonas aeruginosa [12]) was 6.6 mg/kg. The MIC (Enterococcus faecalis; [35]) was 0.4 mg/L (≈ 1.15 µM), the ED50 (Escherichia coli [13]) was 0.26 mg/kg and the MIC (Enterobacter cloacae) was 0.025 mg/L (≈ 0.0716 µM). The MIC [14, 36] was 0.1 mg/L (≈ 0.286 µM), the “Day of first positve reaction” value [15] was 0 and the ED50 (Streptococcus pneumoniae [16]) was 29 mg/kg. For the same molecule, the MIC (Klebsiella pneumoniae; [37]) was 0.05 mg/L (≈ 0.143 µM), the No effect dose (Mus musculus [17]) was 100 mg/kg and the MIC (Escherichia coli [18]; [32]) was 0.013 mg/L (≈ 0.0372 µM). It also gave an ED50 (Streptococcus pyogenes [19]) of 33 mg/kg, an MTD (Mus musculus [20]) of 100 mg/kg and an MIC (Staphylococcus aureus [21]; [34]) of 0.1 mg/L (≈ 0.286 µM).
With O=C(O)c1cn(C2CC2)c2cc(N3CCNCC3)c(F)cc2c1=O [CIPROFLOXACIN] the MIC (Pseudomonas aeruginosa [1]) was 0.2 mg/L (≈ 0.604 µM), the MIC (Pseudomonas aeruginosa [1]; [30]) was 0.2 mg/L (≈ 0.604 µM) and the PTD50 (Mus musculus [22]) was >300 mg kg-1 and 172. It also gave a PD50 (Streptococcus pneumoniae [2]) of 260 mg/kg, an ED50 (Streptococcus pneumoniae [2]) of 260 mg/kg and an MIC (Streptococcus pneumoniae [3]) of 0.8 mg/L (≈ 2.41 µM). For the same molecule, the MIC (Streptococcus pneumoniae [3]; [31]) was 0.8 mg/L (≈ 2.41 µM), the MIC (Escherichia coli [4]) was 0.025 mg/L (≈ 0.0754 µM) and the MIC (Escherichia coli [4]; [32]) was 0.025 mg/L (≈ 0.0754 µM). It also gave an MIC (Streptococcus pyogenes [6]) of 0.4 mg/L (≈ 1.21 µM), an MIC (Streptococcus pyogenes [6]; [33]) of 0.4 mg/L (≈ 1.21 µM) and a PD50 (Streptococcus pyogenes [7]) of 19 mg/kg. The ED50 (Streptococcus pyogenes [7]) was 19 mg/kg, the MTD (Mus musculus [23]) was 100 mg/kg and the PD50 (Escherichia coli [8]) was 1.2 mg/kg. For the same molecule, the ED50 (Escherichia coli [8]) was 1.2 mg/kg, the MTD (Mus musculus [24]) was 100 mg/kg and the “No. of pos rxns” value [25] was 0. It also gave a PD50 (Pseudomonas aeruginosa [9]) of 5 mg/kg, an ED50 (Pseudomonas aeruginosa [9]) of 5 mg/kg and an MIC (Staphylococcus aureus [10]) of 1.6 mg/L (≈ 4.83 µM). The MIC (Staphylococcus aureus [10]; [34]) was 1.6 mg/L (≈ 4.83 µM), the PD50 (Pseudomonas aeruginosa [12]) was 25 mg/kg and the ED50 (Pseudomonas aeruginosa [12]) was 25 mg/kg. For the same molecule, the MIC (Enterococcus faecalis) was 1.6 mg/L (≈ 4.83 µM), the MIC (Enterococcus faecalis; [35]) was 1.6 mg/L (≈ 4.83 µM) and the PD50 (Escherichia coli [13]) was 0.25 mg/kg. For the same molecule, the ED50 (Escherichia coli [13]) was 0.25 mg/kg, the “No. of pos rxns” value [26] was 5 and the “Day of first positve reaction” value (Mus musculus [27]) was 2. The MIC [14] was 0.1 mg/L (≈ 0.302 µM), the MIC [14, 36] was 0.1 mg/L (≈ 0.302 µM) and the No effect dose (Mus musculus [28]) was 100 mg/kg. The PTD50 (Mus musculus [29]) was 172 mg/kg, the PD50 (Streptococcus pneumoniae [16]) was 29 mg/kg and the ED50 (Streptococcus pneumoniae [16]) was 29 mg/kg. The MIC (Klebsiella pneumoniae) was 0.05 mg/L (≈ 0.151 µM), the MIC (Klebsiella pneumoniae; [37]) was 0.05 mg/L (≈ 0.151 µM) and the No effect dose (Mus musculus [17]) was 300 mg kg-1 and 100. The MIC (Escherichia coli [18]) was 0.025 mg/L (≈ 0.0754 µM), the MIC (Escherichia coli [18]; [32]) was 0.025 mg/L (≈ 0.0754 µM) and the PD50 (Streptococcus pyogenes [19]) was 180 mg/kg. The ED50 (Streptococcus pyogenes [19]) was 180 mg/kg, the MTD (Mus musculus [20]) was 300 mg/kg and the MIC (Staphylococcus aureus [21]) was 0.1 mg/L (≈ 0.302 µM). It also gave an MIC (Staphylococcus aureus [21]; [34]) of 0.1 mg/L (≈ 0.302 µM).
